In ChEMBL document CHEMBL3769319, “Antischistosomal activity of N,N'-arylurea analogs against Schistosoma japonicum” (Bioorg Med Chem Lett, 2016) one finds Activity and IC50 data, which are given here for 39 compounds.

Each structure is given as a SMILES string. Activity calls are given as the source filed them. The rule behind the calls is not given here.

The test system of assay [1] is Schistosoma japonicum. As to the kind of experiment: Antischistosomal activity against juvenile stage of Schistosoma japonicum at 32 uM after 72 hrs by microscopy.
The test system of assay [2] is Schistosoma japonicum. As to the kind of experiment: Antischistosomal activity against adult stage of Schistosoma japonicum after 72 hrs by microscopy. The assay is classed as functional, organism-based.
For assay [3], the system named is Schistosoma japonicum. As to the kind of experiment: Antischistosomal activity against juvenile stage of Schistosoma japonicum after 72 hrs by microscopy. The format is functional, organism-based. Summed up:
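Juvenile S. japonicum were screened at 32 µM for 72 h. Compounds that killed worms were then tested three times in 2-fold serial dilutions from 32 to 2 µM, each incubated 72 h, and IC50 was calculated.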

Assay [4] has as its system Schistosoma japonicum. Nature of the assay: Antischistosomal activity against adult stage of Schistosoma japonicum infected in ICR mouse assessed as reduction of parasite burden at 200 mg/kg, po administered as single dose measured after 14 days. Set-up: scale not given: the % may be the effect or the level left. The assay is classed as functional. Summed up: (§1)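 Mice with adult S. japonicum infection got one oral dose (200 or 400 mg/kg) as an ultrasound-aided corn oil suspension; one group got an HP-β-CD complex solution instead. Untreated infected mice served as controls, 5–6 per group. Worm counts (mean, SD) gave percent worm burden reduction against control.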

Assay [5] deals with Schistosoma japonicum. Nature of the assay: Antischistosomal activity against juvenile stage of Schistosoma japonicum infected in ICR mouse assessed as reduction of parasite burden at 200 mg/kg, po administered as single dose measured after 14 days. The format is functional. The arrangement: scale not given: the % may be the effect or the level left.
Assay [6] has as its system Schistosoma japonicum. Nature of the assay: Antischistosomal activity against juvenile stage of Schistosoma japonicum infected in ICR mouse assessed as reduction of parasite burden at 400 mg/kg, po administered as single dose measured after 14 days. The assay is classed as functional. The arrangement: scale not given: the % may be the effect or the level left.
For assay [7], the system named is Schistosoma japonicum. Nature of the assay: Antischistosomal activity against adult stage of Schistosoma japonicum infected in ICR mouse assessed as reduction of parasite burden at 400 mg/kg, po administered as single dose measured after 14 days. The assay is classed as functional. The arrangement: scale not given: the % may be the effect or the level left. Summed up:
as §1

A further assay concerns Schistosoma mansoni. As to the kind of experiment: Antischistosomal activity against Schistosoma mansoni infected in mouse assessed as reduction of parasite burden at 400 mg/kg, po administered as single dose. Set-up: scale not given: the % may be the effect or the level left. The assay is classed as functional.

Take `Clc1ccc(Nc2cc(Nc3ccc(Cl)c(Cl)c3)ncn2)cc1Cl`: in the assay with Schistosoma japonicum [1], the result was inactive. As to `O=C(Nc1ccc(Cl)c(Cl)c1)Nc1ccc(Cl)c(C(F)(F)F)c1`, the values for the half-inhibitory concentration (IC50) with Schistosoma japonicum [2] and in the assay with Schistosoma japonicum [3] were 1.5 µM and 2.5 µM, respectively. For the same compound, the results for the Activity in the assay with Schistosoma japonicum [4] and in the assay with Schistosoma japonicum [5] were 26.6% and 11.6%, respectively. `O=C(Nc1ccccc1S(=O)(=O)N1CCOCC1)Nc1ccccc1S(=O)(=O)N1CCOCC1` came in with an IC50 with Schistosoma japonicum [3] of 22.6 µM.

Consider `Cc1ccc(NC(=O)Nc2ccc(Cl)c(Cl)c2)cc1`, for which the result in the assay on Schistosoma japonicum [1] was inactive. Take `O=C(Nc1ccc(Cl)c(Cl)c1)Nc1ccc(N2CCOCC2)c(C(F)(F)F)c1`: the IC50 worked out at 8.4 µM in the assay on Schistosoma japonicum [2] and 9.6 µM in the assay on Schistosoma japonicum [3]. In addition, the values for the Activity in the assay with Schistosoma japonicum [6] and in the assay with Schistosoma japonicum [7] were 18.8% and 3.4%, respectively.

Take `O=C(Nc1cccnc1)Nc1ccc(Cl)c(Cl)c1`: in the assay on Schistosoma japonicum [1], the outcome was inactive.

In the case of `O=C1N(c2ccc(Cl)c(Cl)c2)CCN1c1ccc(Cl)c(C(F)(F)F)c1`, in the assay with Schistosoma japonicum [1], the outcome was inactive. Take `O=C(Nc1cnc(Cl)c(Cl)c1)Nc1cnc(Cl)c(Cl)c1`: in the assay on Schistosoma japonicum [1], the result was inactive.

For the compound `COc1ccc(NC(=O)Nc2ccc(Cl)c(Cl)c2)cc1`, the outcome in the assay on Schistosoma japonicum [1] was inactive. With `O=S(=O)(Nc1ccc(Cl)c(Cl)c1)Nc1ccc(Cl)c(Cl)c1`, the result in the assay with Schistosoma japonicum [1] was Active. This compound returned an IC50 in the assay with Schistosoma japonicum [3] of 22.6 µM.

Consider `Cc1ccc(NC(=O)Nc2ccc(Cl)c(Cl)c2)cc1Cl`, for which the IC50 in the assay on Schistosoma japonicum [3] worked out at 12.7 µM. Consider `O=C(Nc1ccc(Cl)c(Cl)c1)Nc1ccccc1F`, for which, in the assay with Schistosoma japonicum [1], the result was inactive.

As for `O=C(Nc1ccc(Cl)c(Cl)c1)Nc1cccc2cnccc12`, the IC50 in the assay with Schistosoma japonicum [3] stood at 22.6 µM. Turning to `Clc1nc(Nc2ccc(Cl)c(Cl)c2)nc(Nc2ccc(Cl)c(Cl)c2)n1`, in the assay on Schistosoma japonicum [1], the result was inactive. On the same count and under the same terms, as for `CCCCNC(=O)Nc1ccc(Cl)c(Cl)c1`, the entry is “inactive”; as for `COc1ccccc1NC(=O)Nc1ccc(Cl)c(Cl)c1`, “inactive”; as for `COc1cccc(NC(=O)Nc2ccc(Cl)c(Cl)c2)c1`, “inactive”. In the assay with Schistosoma japonicum [3], `O=C(Nc1cccc(Cl)c1)Nc1ccc(Cl)c(Cl)c1` displayed an IC50 of 10.1 µM. As to `O=C1N(c2ccc(Cl)c(Cl)c2)C(O)C(O)N1c1ccc(Cl)c(C(F)(F)F)c1` (stereo not drawn), in the assay with Schistosoma japonicum [1], the outcome was inactive. `N#Cc1cc(NC(=O)Nc2ccc(Cl)c(Cl)c2)ccc1F`: the IC50 is 2.2 µM in the assay on Schistosoma japonicum [2] and 4.3 µM in the assay with Schistosoma japonicum [3]. The Activity is recorded as 14.6% with Schistosoma japonicum [6] and 11.4% in the assay on Schistosoma japonicum [7]. On the same counts, the results for `O=C(Nc1ccc(F)c(F)c1)Nc1ccc(Cl)c(Cl)c1` are 2.2 µM, 4.7 µM, 27.8% and 0%. `O=C(Nc1ccc(Cl)c(Cl)c1)NC12CC3CC(CC(C3)C1)C2`: the outcome in the assay with Schistosoma japonicum [1] was inactive. Same read-out and setting: as for `Nc1ccc(NC(=O)Nc2ccc(Cl)c(Cl)c2)cc1`, the entry is “inactive”.

For the compound `O=C(Nc1ccc(F)c(F)c1)Nc1ccc(F)c(F)c1`, the IC50 stood at 5.1 µM in the assay on Schistosoma japonicum [2] and 7 µM in the assay on Schistosoma japonicum [3]. Besides, the Activity with Schistosoma japonicum [6] was determined as 6.4%; with Schistosoma japonicum [7], 2.3%. `O=C(Nc1ccc(Cl)c(Cl)c1)C(=O)Nc1ccc(Cl)c(Cl)c1`: the outcome with Schistosoma japonicum [1] was inactive.

Regarding `O=C(Nc1ccc(Cl)c(Cl)c1)NN1CCN(c2ccccc2)CC1`, the outcome in the assay on Schistosoma japonicum [1] was inactive.

On to `O=C(C1CCCCC1)N1CC(=O)N2CCc3ccccc3C2C1` (stereo not drawn) [PRAZIQUANTEL], for which, in the assay with Schistosoma japonicum [7], the Activity is 90.7%. Regarding `O=C(Nc1ccc(Cl)c(Cl)c1)Nc1cnc(Cl)c(Cl)c1`, the IC50 with Schistosoma japonicum [3] worked out at 11.3 µM. Turning to `O=C(Nc1ccc(Cl)c(C(F)(F)F)c1)Nc1ccc(Cl)c(C(F)(F)F)c1`, the figures for the IC50 in the assay with Schistosoma japonicum [2] and with Schistosoma japonicum [3] were 2.2 µM and 2.8 µM, respectively. The Activity in the assay with Schistosoma japonicum [4] is 32.6%; with Schistosoma japonicum [5], 33.4%. As for `O=C(Nc1ccc(Cl)c(Cl)c1)NC1CCCCC1`, the outcome in the assay on Schistosoma japonicum [1] was inactive.

`O=C(Nc1ccc(Cl)c(Cl)c1)Nc1cccc2ccccc12` came in with an IC50 in the assay with Schistosoma japonicum [3] of 12.8 µM. Take `O=C(Nc1ccc(Cl)c(Cl)c1)Nc1ccc(Cl)c(Cl)c1`: the IC50 with Schistosoma japonicum [2] was 2.2 µM; in the assay on Schistosoma japonicum [3], 4.4 µM. In addition, the values for the Activity in the assay on Schistosoma mansoni, in the assay with Schistosoma japonicum [6] and in the assay on Schistosoma japonicum [7] were 52.5%, 32.2% and 9.3%, respectively.

In the case of `S=C(Nc1ccc(Cl)c(Cl)c1)Nc1ccc(Cl)c(Cl)c1`, the outcome with Schistosoma japonicum [1] was inactive. As to `Clc1ccc(Nc2nc(Nc3ccc(Cl)c(Cl)c3)nc(N3CCOCC3)n2)cc1Cl`, the outcome in the assay on Schistosoma japonicum [1] was Active. This compound had an IC50 with Schistosoma japonicum [3] of 19 µM. In the case of `O=C(Nc1ccccn1)Nc1ccccn1`, the outcome in the assay with Schistosoma japonicum [1] was inactive. As to `O=C(Nc1ccc(N2CCOCC2)c(C(F)(F)F)c1)Nc1ccc(N2CCOCC2)c(C(F)(F)F)c1`, in the assay on Schistosoma japonicum [3], the IC50 stood at 22.6 µM.

For the compound `O=C(Nc1cccnc1)Nc1cccnc1`, the outcome in the assay on Schistosoma japonicum [1] was inactive. Still for that read-out and setting: as for `O=C1C(=O)N(c2ccc(Cl)c(C(F)(F)F)c2)C(=O)N1c1ccc(Cl)c(Cl)c1`, the entry is “inactive”. For the compound `C[C@H]1[C@H](OC(=O)CCC(=O)O)O[C@@H]2O[C@@]3(C)CC[C@H]4[C@H](C)CC[C@@H]1[C@@]24OO3` [ARTESUNATE], in the assay with Schistosoma japonicum [6], the Activity is listed as 72.4%.
